Source: ChEMBL document CHEMBL1138918, “Discovery of potent and orally available malonyl-CoA decarboxylase inhibitors as cardioprotective agents” (J Med Chem, 2006)
Active and inactive are the calls of the source. No cut-off for these calls is given here.

Columns and labels:
[1] = species on record: Rattus norvegicus; experiment: Increase in glucose oxidation rate in rat heart at 10 uM relative to control; type: functional
In short: (§1)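 Isolated working rat hearts; glucose oxidation rate expressed as ratio of compound-treated to 0.05% DMSO vehicle control, n = 8 hearts; test concentration 10 µM, or 1 µM where stated.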

[2] = species on record: Rattus norvegicus; experiment: Increase in glucose oxidation rate in rat heart at 1 uM relative to control; type: functional; in short: as §1
[3] = Half life in Sprague-Dawley rat at 10 mg/kg, iv; type: ADME, organism-based; set-up: dose 10 mg/kg, route intravenous; settings: in vivo
[4] = Tmax in Sprague-Dawley rat at 10 mg/kg, po; type: ADME, organism-based; set-up: dose 10 mg/kg, route oral; settings: in vivo
[5] = Cmax in Sprague-Dawley rat at 10 mg/kg, po; type: ADME, organism-based; set-up: dose 10 mg/kg, route oral; settings: in vivo
[6] = test system: Rattus norvegicus; experiment: Volume of distribution in Sprague-Dawley rat at 10 mg/kg, iv or po; type: ADME, organism-based; set-up: dose 10 mg/kg, route oral; settings: in vivo
[7] = Oral bioavailability in Sprague-Dawley rat at 10 mg/kg, iv and po; type: ADME, organism-based; settings: in vivo
In short: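 Rats dosed iv and po; F computed as ratio of dose-normalized oral to iv plasma AUC over the same time frame.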

[8] = species on record: Rattus norvegicus; experiment: Cardioprotective activity in global ischemia-reperfusion rat model; type: functional, organism-based
In short: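 Isolated rat hearts perfused aerobically 30 min, then 30 min global no-flow ischemia and 60 min aerobic reperfusion; compound at 1 µM added to perfusate either before ischemia or at onset of reperfusion.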

Row | SMILES | Activity [1] | other results
1 | CC(CC(=O)OC(C)(C)C)NC(=O)C1=NOC(C(O)(C(F)(F)F)C(F)(F)F)C1 (stereo unspecified) | 7.32% | Activity [2]: 3.07%; half-life [3]: 2.3 h; Tmax [4]: 0.5 h; Cmax [5]: 2680 ng/mL; Vss [6]: 2.193 L/kg; bioavailability [7]: 74%; Activity [8]: Active
2 | C[C@@H](CC(=O)OC(C)(C)C)NC(=O)C1=NOC(C(O)(C(F)(F)F)C(F)(F)F)C1 (stereo partly specified) | 5.01% | –
3 | CC(C)CCCC(C)NC(=O)C1=NOC(C(O)(C(F)(F)F)C(F)(F)F)C1 (stereo unspecified) | 1.26% | –
4 | CC(C)CC(CC(=O)OC(C)(C)C)NC(=O)C1=NOC(C(O)(C(F)(F)F)C(F)(F)F)C1 (stereo unspecified) | 4.28% | –
5 | CC(C)CN(CC(C)C)C(=O)C1=NOC(C(O)(C(F)(F)F)C(F)(F)F)C1 (stereo unspecified) | 2.11% | –
6 | CCCCCC(C)NC(=O)C1=NOC(C(O)(C(F)(F)F)C(F)(F)F)C1 (stereo unspecified) | 0.8% | –
7 | CC(C)(C)OC(=O)CCNC(=O)C1=NOC(C(O)(C(F)(F)F)C(F)(F)F)C1 (stereo unspecified) | 4.54% | –
8 | CC(C)(C)OCCCNC(=O)C1=NOC(C(O)(C(F)(F)F)C(F)(F)F)C1 (stereo unspecified) | 5.42% | –
9 | CC(C)C[C@@H](CC(=O)OC(C)(C)C)NC(=O)C1=NOC(C(O)(C(F)(F)F)C(F)(F)F)C1 (stereo partly specified) | 3.24% | –
